Measurements as given in ChEMBL document CHEMBL5055684, “Into Deep Water: Optimizing BCL6 Inhibitors by Growing into a Solvated Pocket” (J Med Chem, 2021).

Test system: not listed separately
Experiment: Plasma concentration in BALB/c mouse assessed as unbound fraction at 1 mg/kg, iv or 5 mg/kg, po
Format: ADME, organism-based
Details: not given
Outline: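 Unbound fraction measured by equilibrium dialysis in mouse plasma.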

Q: For `Cn1c(=O)cc(NC(C)(C)c2ncc(C3CC3)cn2)c2cc(Nc3ccnc(Cl)c3C#N)ccc21`, which fraction unbound is on record?
A: 0.013

Test system: not listed separately
Experiment: Permeability of the compound by PAMPA
Format: ADME
Details: read-out: permeability (converted)

Q: Which Papp does the source give for `Cc1cnc(C(C)Nc2cc(=O)n(C)c3ccc(Nc4ccnc(Cl)c4C#N)cc23)nc1` (centres undefined) here?
A: 5.6 ×10⁻⁶ cm/s

Q: With `Cc1nnc(C(C)Nc2cc(=O)n(C)c3ccc(Nc4ccnc(Cl)c4C#N)cc23)o1` (centres undefined) as the molecule, how does the Papp read?
A: < 0.2 ×10⁻⁶ cm/s

Q: For `CC(Nc1cc(=O)n(CC2CC2)c2ccc(Nc3ccnc(Cl)c3C#N)cc12)c1ncccn1` (centres undefined), which Papp is on record?
A: 8.5 ×10⁻⁶ cm/s

Q: Which Papp does the source give for `Cn1c(=O)cc(NC(C)(C)c2ncccn2)c2cc(Nc3ccnc(Cl)c3C#N)ccc21` here?
A: 1.8 ×10⁻⁶ cm/s

Q: Which Papp does the source give for `CC(Nc1cc(=O)n(C)c2ccc(Nc3ccnc(Cl)c3C#N)cc12)c1ncco1` (centres undefined) here?
A: 1 ×10⁻⁶ cm/s

Q: With `Cn1c(=O)cc(NC(C)(C)c2ncc(C3CC3)cn2)c2cc(Nc3ccnc(Cl)c3C#N)ccc21` as the molecule, how does the Papp read?
A: 35 ×10⁻⁶ cm/s

Q: For `C[C@@H](Nc1cc(=O)n(C)c2ccc(Nc3ccnc(Cl)c3C#N)cc12)c1ncccn1`, which Papp is on record?
A: 0.8 ×10⁻⁶ cm/s

Q: With `CC(Nc1cc(=O)n(CC2CCC2)c2ccc(Nc3ccnc(Cl)c3C#N)cc12)c1ncccn1` (centres undefined) as the molecule, how does the Papp read?
A: 21 ×10⁻⁶ cm/s

Q: With `CC(Nc1cc(=O)n(C)c2ccc(Nc3ccnc(Cl)c3C#N)cc12)c1ncc(C2CC2)cn1` (centres undefined) as the molecule, how does the Papp read?
A: 14 ×10⁻⁶ cm/s

Q: For `CC(Nc1cc(=O)n(C)c2ccc(Nc3ccnc(Cl)c3C#N)cc12)c1ncn(C)n1` (centres undefined), which Papp is on record?
A: 1.8 ×10⁻⁶ cm/s

Q: For `CNC(=O)C(C)Nc1cc(=O)n(C)c2ccc(Nc3ccnc(Cl)c3C#N)cc12` (centres undefined), which Papp is on record?
A: < 0.2 ×10⁻⁶ cm/s

Test system: Mus musculus
Experiment: Toxicity in BALB/c mouse at 1 mg/kg, iv or 5 mg/kg, po
Format: organism-based
Details: in vivo

Q: For `Cn1c(=O)cc(NC(C)(C)c2ncc(C3CC3)cn2)c2cc(Nc3ccnc(Cl)c3C#N)ccc21`, which Activity is on record?
A: Non-Toxic

Molecular target: B-cell lymphoma 6 protein (Homo sapiens, UniProt P41182)
Experiment: Inhibition of BCOR peptide binding to human BCL6 expressed in Escherichia coli measured after 270 mins by BCOR ULight TR-FRET assay
Details: not given
Outline: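 Biochemical TR-FRET assay with the BTB domain of BCL6 (not full-length protein) and a short corepressor-derived peptide, measuring inhibition of their binding. The result is reported as an IC50.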

Q: For `CNC(=O)COc1cc2cc(Nc3nc(N4CCC(C(=O)N(C)C)CC4)ncc3Cl)cc(OC)c2n(C)c1=O`, which IC50 is on record?
A: < 30 nM
